Test system: MS2 coat protein
Assay: apparent Kd, MS2 coat protein; higher = weaker binding; RNA-MaP array; FMN 200 µM where present
Summary of the method: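 On Illumina sequencing-chip clusters, designs were transcribed by stalled E. coli RNA polymerase and titrated with SNAP-549-labelled MS2 coat protein (0.7 or 1.5 nM, doubling to 3 µM), without and then with constant ligand, in 100 mM Tris-HCl pH 7.5, 80 mM KCl, 4 mM MgCl2, BSA, DTT, yeast tRNA and Tween-20. Apparent Kd is the median of filtered per-cluster curve fits to green signal normalised to red-channel RNA signal and control-cluster median Fmax.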

[1] = designed as: ON switch for flavin mononucleotide, no ligand
[2] = ligand present: flavin mononucleotide, designed as: ON switch for flavin mononucleotide
[3] = designed as: OFF switch for flavin mononucleotide, no ligand
[4] = ligand present: flavin mononucleotide, designed as: OFF switch for flavin mononucleotide

## UUCAAAUCGUAGAAGGGUGACAUGAGGAUCACCCAUGUGCAGCAGCCGUGAACGGCCAUGCUGCCACAGGAUAUACGAUGGAGU
[1]
  apparent Kd: 93.2 nM
[2]
  apparent Kd: 96.5 nM

## UUCAAAUUCGUAGGAUAUGUAUAAAUUUUCUACAUGAGGAUCACCCAUGUUACCAUUUUAAAUUGACAGAAGGACGUAAUCUAA
[1]
  apparent Kd: 22.5 nM
[2]
  apparent Kd: 8.74 nM

## UUCAGCUCGUGAGGAUAUACAUGUGCUGGAAACAGCAUUAAAUUUUUCACAUGAGGAUCACCCAUGUAGAAGGCACGAGCUGAG
[3]
  apparent Kd: 16.6 nM
[4]
  apparent Kd: 39.8 nM

## UUCAUCAAUGAAGGAUAUCUAUGUCCAACAUGAGGAUCACCCAUGUUGAGGAUUACCUAUGUGUAGGAGAAGGUCAAUAUAACU
[1]
  apparent Kd: 6.53 nM
[2]
  apparent Kd: 5.93 nM

## UUCCAACGAGGAUAUCGAUGGUGGAACAUGAGGAUCACCCAUGUAUGAGAUAUUGUAGUUCGAGAAGGCGUUCAGU
[3]
  apparent Kd: 36.9 nM
[4]
  apparent Kd: 32.2 nM

## UUCCCAAGUGCAGGAUAUGCUUCACCGACCUCAGCAGAAGGGCACAUGAGGAUCACCCAUGUGGCAAAAGUACACAGCAAGCUG
[3]
  apparent Kd: 7.74 nM
[4]
  apparent Kd: 11 nM

## UUCCGACAUGAGGAUCACCCAUGUAAGGAUAUGUAUCCUUCGGCCCGAACCAGAGGAAGCAGAAGGUACAGGGA
[3]
  apparent Kd: 31.3 nM
[4]
  apparent Kd: 20 nM

## UUCCUCGAAGGAUAUUCGACUAGGUACAUGAGGAUCACCCAUGUCAUGAGCCCAAUAGGCGAAGAAGGUCGAGUGU
[3]
  apparent Kd: 23.5 nM
[4]
  apparent Kd: 34.6 nM

## UUCCUGUCAGGAUAUGACUAGAUGCACGUUAGUGUGUUUACUUAGAAGGGACAUGAGGAUCACCCAUGUAGUCC
[3]
  apparent Kd: 36.2 nM
[4]
  apparent Kd: 33 nM

## UUCGAGUUGCAAGGAUAUCUUAUUUAGAUUUUAAGAGAAGGUGCUUCACAGCUACAUGAGGAUCACCCAUGUCUUUCUUCUUAU
[1]
  apparent Kd: 29.7 nM
[2]
  apparent Kd: 23.7 nM

## UUCGCUAAGGUGUAGCGAGACAUGCAAGAAGGGUGAAGAACAUGAGGAUCACCCAUGUAGACGGUACAGGAUAUUGAUUGACGA
[1]
  apparent Kd: 128 nM
[2]
  apparent Kd: 89.3 nM

## UUCGUGCAGCAUUGCUGUACGCGUACAUGAGGAUCACCCAUGUAGGAUAUGGUAGGCAAAGCUUACUAGAAGGAUAUAGUGAUC
[3]
  apparent Kd: 109 nM
[4]
  apparent Kd: 114 nM

## UUCUUACAUGAGGAUCACCCAUGUCAGGAUAUCUCCUCACUGCGCUUGCGCAGUGAAUAGAGAAGGGACAGGCU
[3]
  apparent Kd: 51.3 nM
[4]
  apparent Kd: 43.8 nM

## UUCUUCAGGUCAGGAUAUGCACAAGUUCAACGAGCAGAAGGGACAUGAGGAUCACCCAUGUAAAGGGCACCGGCUAACGUUCGA
[3]
  apparent Kd: 258 nM
[4]
  apparent Kd: 182 nM

## UUGAAUCGAAACAUGAGGAUCACCCAUGUGUCGUAGGUAGCAUAGGAUAUGUACAUACUGUUGGGAUAGAAGGAUGAUGAUGCU
[1]
  apparent Kd: 8.62 nM
[2]
  apparent Kd: 7.47 nM

## UUGAAUUUAAACAUGAGGAUCACCCAUGUGUCAUAGUUGAUAUAGGAUAUGUUUAUACUUUGAAAGCAGAAGGAUGACGAUACU
[1]
  apparent Kd: 18.9 nM
[2]
  apparent Kd: 15.2 nM

## UUGAGGUCAGGAUAUGCAUGGCGGGACUUGCGUCGUGGCGUGGAGAAGGGACAUGAGGAUCACCCAUGUGGAGA
[3]
  apparent Kd: 83.5 nM
[4]
  apparent Kd: 81.6 nM

## UUGAGUUAGCAGGAUAUGGGCAGCAGGAUGCUUCCAGAAGGGCUGACAUGAGGAUCACCCAUGUUCCCAUGCUU
[3]
  apparent Kd: 47.7 nM
[4]
  apparent Kd: 63.6 nM

## UUGAUUAUACAAGGAUAUCAAUUGUAUACAAGUCUUACAUGAGGAUCACCCAUGUUAAAUUUUUUUGAGAAGGUGUGUUUUCAG
[1]
  apparent Kd: 32.2 nM
[2]
  apparent Kd: 29.5 nM

## UUGCCCGCCGGAGGAUAUCUACUCUGUGGUGCACUGCGUUUGCAAUACAUGAGGAUCACCCAUGUAGAGAAGGCCGAGGGCACA
[3]
  apparent Kd: 318 nM
[4]
  apparent Kd: 48.3 nM

## UUGCCUCAGAACAUGAGGAUCACCCAUGUGCUGCGGGCAACGUAGGAUAUGACGGUAUGAUACCGUCAGAAGGAUGAUGGUACC
[1]
  apparent Kd: 5.62 nM
[2]
  apparent Kd: 5.25 nM

## UUGCCUCAGAACAUGAGGAUCACCCAUGUGCUGCGGGCAACGUAGGAUAUGAUGGUAUUAUACCGUCAGAAGGAUGAUGGUACU
[1]
  apparent Kd: 5.59 nM
[2]
  apparent Kd: 5.2 nM

## UUGCGGUAGGAGAAGGACAGAGGCUUAAUUACAUACAUGAGGAUCACCCAUGUAGGAUAUCCUACCUAACGCGGACUCCUCCUG
[3]
  apparent Kd: 6.82 nM
[4]
  apparent Kd: 7.25 nM

## UUGCUACAUGAGGAUCACCCAUGUCAGGAUAUUGUGUAUAGCGUGGAAGCUCUGUCGAUAAGAAGGGACUGUCU
[3]
  apparent Kd: 25.6 nM
[4]
  apparent Kd: 23.3 nM

## UUGGACGACGUAGGAUAUGUAGGAUAUUCCUACAUGAGGAUCACCCAUGUUGACAUGGAAGAAGGACAGAAGGACGAUGUCCAU
[1]
  apparent Kd: 261 nM
[2]
  apparent Kd: 5.57 nM

## UUGGACGUCGUAGGAUAUGUAGGAUAUUCCUACAUGAGGAUCACCCAUGUAGACAUGGAAGAAGGACAGAAGGACGAUGUCCAU
[1]
  apparent Kd: 25.9 nM
[2]
  apparent Kd: 4.79 nM

## UUGGACGUCGUAGGAUAUGUAGGAUAUUCCUACAUGAGGAUCACCCAUGUUGAAAUGGAAGAAGGACAGAAGGACGAUGUCCAU
[1]
  apparent Kd: 56.9 nM
[2]
  apparent Kd: 11.8 nM

## UUGGACGUCGUAGGAUAUGUAGGAUAUUCCUACAUGAGGAUCACCCAUGUUGACAUGGAAGAAGGACAGAAAGACGAUGUCCAU
[1]
  apparent Kd: 333 nM
[2]
  apparent Kd: 6.63 nM

## UUGGACGUCGUAGGAUAUGUAGGAUAUUCCUACAUGAGGAUCACCCAUGUUGACAUGGAAGAAGGACAGAAGGACGAAGUCCAU
[1]
  apparent Kd: 261 nM
[2]
  apparent Kd: 4.54 nM

## UUGGACGUCGUAGGAUAUGUAGGAUAUUCCUACAUGAGGAUCACCCAUGUUGACAUGGAAGAAGGACAGAAGGACGUUGUCCAU
[1]
  apparent Kd: 404 nM
[2]
  apparent Kd: 5.74 nM

## UUGGACGUCGUAGGAUAUGUAGGAUAUUCCUACAUGAGGAUCACCCAUGUUGACAUGGAAGAAGGACAGAAGGACUAUGUCCAU
[1]
  apparent Kd: 195 nM
[2]
  apparent Kd: 8.53 nM

## UUGGACGUCGUAGGAUAUGUAGGAUAUUCCUACAUGAGGAUCACCCAUGUUGACAUGGAAGAAGGACAGACGGACGAUGUCCAU
[1]
  apparent Kd: 337 nM
[2]
  apparent Kd: 8.52 nM

## UUGGACGUCGUAGGAUAUGUAGGAUAUUCCUACAUGAGGAUCACCCAUGUUGACAUGGGAGAAGGACAGAAGGACGAUGUCCAU
[1]
  apparent Kd: 52.4 nM
[2]
  apparent Kd: 176 nM

## UUGGACGUCGUAGGAUAUGUAGGAUAUUCCUACAUGAGGAUCACCCAUGUUGACUUGGAAGAAGGACAGAAGGACGAUGUCCAU
[1]
  apparent Kd: 22 nM
[2]
  apparent Kd: 4.06 nM

## UUGGACGUCGUAGGAUAUGUAGGAUAUUCCUACAUGAGGAUCACCCAUGUUGUCAUGGAAGAAGGACAGAAGGACGAUGUCCAU
[1]
  apparent Kd: 328 nM
[2]
  apparent Kd: 4.9 nM

## UUGGACGUCGUAGGAUAUGUAGGAUAUUCUUACAUGAGGAUCACCCAUGUUGACAUGGAAGAAGGACAGAAGGACGAUGUCCAU
[1]
  apparent Kd: 56.7 nM
[2]
  apparent Kd: 7.2 nM

## UUGGACGUCGUAGGAUAUGUAGGUUAUUCCUACAUGAGGAUCACCCAUGUUGACAUGGAAGAAGGACAGAAGGACGAUGUCCAU
[1]
  apparent Kd: 184 nM
[2]
  apparent Kd: 4.18 nM

## UUGGACGUCGUAGGAUAUGUGGGAUAUUCCUACAUGAGGAUCACCCAUGUUGACAUGGAAGAAGGACAGAAGGACGAUGUCCAU
[1]
  apparent Kd: 31.1 nM
[2]
  apparent Kd: 5.52 nM

## UUGGAUGUUGAGGAUAUGCUGGUGUUUAUUAUAGCAGAAGGCGAUACAUGAGGAUCACCCAUGUUCAUGGCUUU
[3]
  apparent Kd: 12.8 nM
[4]
  apparent Kd: 15.2 nM

## UUGGCAACGUAGAAGGGUGACAUGAGGAUCACCCAUGUGCCGAUAUAUCUCGAGAUAUGUCGGCCACAGGAUAUACGUGCCAUC
[1]
  apparent Kd: 35.9 nM
[2]
  apparent Kd: 35.2 nM

## UUGGGUCGGGAGGAUAUUCGGGCCCAAGGGCUUGGAGAAGGCUCGACAUGAGGAUCACCCAUGUAAGUGUACUU
[3]
  apparent Kd: 26.4 nM
[4]
  apparent Kd: 73.3 nM

## UUGGUAUUUGUAGGAUAUCUGUCGCCACCGUGUGGAGAAGGACGAACAUGAGGAUCACCCAUGUAUCAUGGUGUGGGCUUUCCU
[3]
  apparent Kd: 104 nM
[4]
  apparent Kd: 99.7 nM

## UUGGUAUUUGUAGGAUAUCUGUCGCCACCGUGUGGAGAAGGACGAACAUGAGGAUCACCCAUGUAUCAUGGUGUGGGCUUUGCU
[3]
  apparent Kd: 302 nM
[4]
  apparent Kd: 317 nM

## UUGGUCGUCGUAGGAUAUGUAGGAUAUUCCUACAUGAGGAUCACCCAUGUUGACAUGGAAGAAGGACAGAAGGACGAUGUCCAU
[1]
  apparent Kd: 447 nM
[2]
  apparent Kd: 5.71 nM

## UUGGUUGUCGUAGGAUAUGUAGGAUAUUCCUACAUGAGGAUCACCCAUGUUCGCAUGGAAGAAGGACGGAAGGACGAUGACCAU
[1]
  apparent Kd: 317 nM
[2]
  apparent Kd: 109 nM

## UUGUACUAGGGAGGAUAUGGGAAGAUACAUGAGGAUCACCCAUGUUUAAGAAUGCCGAGAGGCAACUAGAAGGCCCUAGUACCU
[1]
  apparent Kd: 473 nM
[2]
  apparent Kd: 19.4 nM

## UUGUGGGAGACAGGAUAUGUACGGAAGGUCCACGUACAUGAGGAUCACCCAUGUCCAGGCUUCAGACAGAAGGGUCACCAGGUG
[1]
  apparent Kd: 595 nM
[2]
  apparent Kd: 45.4 nM

## UUGUUCUGAGGAUAUACAUGAGGAUCACCCAUGUGUUUCAGCUAGGAGACUAGCGAAUGUAGAAGGCUGUUCUC
[3]
  apparent Kd: 15.4 nM
[4]
  apparent Kd: 15.8 nM

## UUGUUGUAUGUAGGAUAUGCAUAUUAUUAUUGUGCAGAAGGACAUGAGGAUCACCCAUGUAUAUUAUUAUUAUAUAUUAUAUAU
[3]
  apparent Kd: 35.3 nM
[4]
  apparent Kd: 54.3 nM

## UUGUUGUGAGGAUAUCCAAUAUAUGACAUGAGGAUCACCCAUGUUUCCACUCGUACCUCCGGAGAAGGCACUUGGU
[3]
  apparent Kd: 35.5 nM
[4]
  apparent Kd: 29.1 nM

## UUUAAGUCAGGAUAUCGUUAAUUUAAUUAUUUAUUUUAAUUCGAGAAGGGACAUGAGGAUCACCCAUGUAAUUU
[3]
  apparent Kd: 36.1 nM
[4]
  apparent Kd: 55.9 nM

## UUUAAUCGAAACAUGAGGAUCACCCAUGUGUUGUAAUUAACAUAGGAUAUUUGUAUACUUUUGUAAAAGAAGGAUGAUAAUACU
[1]
  apparent Kd: 17.1 nM
[2]
  apparent Kd: 13.6 nM

## UUUACAUGAGGAUCACCCAUGUCUUGCAAGAUGAGUUCUGGUGAGGAUAUACAUGGUAAAGAACUGUAGAAGGCACUGGGUACA
[1]
  apparent Kd: 432 nM
[2]
  apparent Kd: 430 nM

## UUUACUUACGAAGGAUAUGGUUACAUGAGGAUCACCCAUGUAUGUAUAUUGAUCUAGUAUUUUAACCAGAAGGUCGUGAUUUUU
[3]
  apparent Kd: 34.4 nM
[4]
  apparent Kd: 46.6 nM

## UUUAGAUUCAGAGGAUAUUGAUGUUGUAUUUUACAAGAAGGCUGAUUGGUUUGAAUUGUUUUUUAACAUGAGGAUCACCCAUGU
[1]
  apparent Kd: 28.5 nM
[2]
  apparent Kd: 20.7 nM
